Test results reported in ChEMBL document CHEMBL4813947, “New dual ATP-competitive inhibitors of bacterial DNA gyrase and topoisomerase IV active against ESKAPE pathogens” (Eur J Med Chem, 2021).
Converted amounts (≈) assume the structure as drawn.

Experiments:
[1] = test system: human topoisomerase 2alpha; experiment: Selectivity ratio of IC50 for inhibition of human topoisomerase 2alpha to IC50 for inhibition of Escherichia coli topoisomerase IV; format: toxicity; conditions: read-out: Ratio IC50
[2] = Inhibition of Escherichia coli topoisomerase assessed as reduction in relaxation of supercoiled pNO1 DNA measured after 30 mins by fluorescence assay
Procedure, shortened: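 Enzyme run per an earlier-reported procedure; IC50 fitted from seven inhibitor concentrations, mean of three independent measurements.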

[3] = test system: Staphylococcus aureus; experiment: Antibacterial activity against Staphylococcus aureus ATCC 29213 assessed as inhibition of bacterial growth by CLSI protocol based broth microdilution assay; format: functional
[4] = test system: Staphylococcus aureus; experiment: Antibacterial activity against methicillin-resistant Staphylococcus aureus ATCC 43300 assessed as inhibition of bacterial growth by CLSI protocol based broth microdilution assay; format: functional
Procedure, shortened: (§1)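 Minimum inhibitory concentration by standard serial broth microdilution following CLSI guidelines. Medium was MHBII broth (22 g/L powder: beef extract, casein acid hydrolysate, starch), with MHBII agar (14 g agar per L broth). Where noted, assayed without and with efflux pump substrate phenylalanine-arginine β-naphthylamide (PAβN).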

[5] = test system: Staphylococcus aureus; experiment: Antibacterial activity against vancomycin-resistant Staphylococcus aureus ATCC 700699 harboring GyrB R144I mutant assessed as inhibition of bacterial growth by CLSI protocol based broth microdilution assay; format: functional; procedure, shortened: as §1
[6] = test system: Staphylococcus aureus; experiment: Antibacterial activity against vancomycin-resistant wild type Staphylococcus aureus ATCC 700699 assessed as inhibition of bacterial growth by CLSI protocol based broth microdilution assay; format: functional; procedure, shortened: as §1
[7] = test system: Escherichia coli; experiment: Antibacterial activity against Escherichia coli MG1655 harboring GyrB R136C mutant assessed as inhibition of bacterial growth in presence of efflux pump inhibitor PAbetaN by CLSI protocol based broth microdilution assay; format: functional; procedure, shortened: as §1
[8] = test system: Staphylococcus aureus; experiment: Ratio of MIC for methicillin-resistant Staphylococcus aureus ATCC 43300 harboring GyrB R144I mutant to MIC for methicillin-resistant wild type Staphylococcus aureus ATCC 43300; format: functional
[9] = test system: Staphylococcus aureus; experiment: Ratio of MIC for vancomycin-resistant Staphylococcus aureus ATCC 700699 harboring GyrB […] mutant to MIC for vancomycin-resistant wild type Staphylococcus aureus ATCC 700699; format: functional
[10] = test system: human topoisomerase 2alpha; experiment: Selectivity ratio of IC50 for inhibition of human topoisomerase 2alpha to IC50 for inhibition of Staphylococcus aureus DNA gyrase; format: toxicity; conditions: read-out: Ratio IC50
[11] = test system: HepG2; experiment: Cytotoxicity against human HepG2 cells upto 100 uM by lactate dehydrogenase assay; format: cell-based
Procedure, shortened: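 HepG2 or MCF-7 cells grown in EMEM with 2 mM L-glutamine, penicillin/streptomycin, 10% FBS at 37 °C, 5% CO2; LDH release kit per manufacturer, test concentrations up to 100 µM.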

[12] = Ratio of genotoxicity in CHO-K1 cells by invitro micronucleus test to MIC for methicillin-resistant wild type Staphylococcus aureus ATCC 43300; format: toxicity, cell-based; conditions: hamster
[13] = Genotoxicity in CHO-K1 cells upto 62 uM by in presence of rat liver S9 fraction invitro micronucleus test; format: subcellular, Cricetulus griseus; conditions: chinese hamster
[14] = Drug metabolism in rat liver S9 fraction assessed as direct glucuronide conjugate; format: ADME, subcellular

Q: Which results are given for Cc1[nH]c(C(=O)Nc2nc3c(OCc4ccsc4)cc(C(=O)O)cc3s2)c(Cl)c1Cl?
A: selectivity ratio [1]: 13; IC50 [2]: 0.34 µM; MIC [3]: 0.25 µg/mL (≈ 0.518 µM); MIC [4]: 0.0625 µg/mL (≈ 0.13 µM); MIC [5]: 0.0625 µg/mL (≈ 0.13 µM); MIC [6]: 0.0313 µg/mL (≈ 0.0649 µM); MIC [7]: 2 µg/mL; Ratio [8]: 4; Ratio [9]: 2; selectivity ratio [10]: 450; Activity [11]: Non-Toxic; selectivity ratio [12]: 123; Activity [13]: Non-Toxic; Drug metabolism [14]: Metabolite_Detected
